PABP FP inh: blocks human PABP binding to poly(A) RNA; fluorescence polarization; calls only at 35 µM; P11940; actives 1% (n = 290,000);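 further: calls also rest on retests at 20 µM and on dose response follow-up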
Target sequence (P11940 whole entry, looked up): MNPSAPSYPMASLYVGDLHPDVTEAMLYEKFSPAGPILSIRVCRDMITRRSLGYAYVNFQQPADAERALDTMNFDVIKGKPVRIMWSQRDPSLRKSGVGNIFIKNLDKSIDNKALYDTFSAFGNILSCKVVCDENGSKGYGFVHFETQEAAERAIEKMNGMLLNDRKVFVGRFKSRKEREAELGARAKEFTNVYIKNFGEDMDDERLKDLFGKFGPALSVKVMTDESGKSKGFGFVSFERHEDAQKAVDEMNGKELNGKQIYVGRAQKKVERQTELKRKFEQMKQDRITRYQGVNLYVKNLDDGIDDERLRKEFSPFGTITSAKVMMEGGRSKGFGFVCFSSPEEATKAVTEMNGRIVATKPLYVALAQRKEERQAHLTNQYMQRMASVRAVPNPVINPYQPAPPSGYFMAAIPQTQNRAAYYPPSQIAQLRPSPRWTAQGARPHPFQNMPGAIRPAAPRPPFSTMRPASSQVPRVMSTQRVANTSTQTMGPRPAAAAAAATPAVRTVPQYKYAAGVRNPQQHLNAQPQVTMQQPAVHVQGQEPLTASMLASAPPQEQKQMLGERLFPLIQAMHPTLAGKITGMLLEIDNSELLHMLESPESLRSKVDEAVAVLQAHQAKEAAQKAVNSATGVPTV
PABP1 MLLE inh: blocks PAM2 peptide binding to the PABP1 MLLE domain; P11940; GST-MLLE / FITC-PAM2 fluorescence polarization; inhibition, % at 20 µM; actives 0.36% (n = 360,000); AID 588489; in the data active means inhibition above about 35%, passing the limit was not always enough;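 further: plate controls were DMSO wells with GST-MLLE for no effect and wells lacking GST-MLLE protein for full effect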
core dimer inh: HCV core protein dimerization inhibition; TR-FRET GST/Flag-core106 dimerization, 1536-well; inhibition, % at 5 µM; actives 0.33% (n = 300,000);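 active means inhibition above the mean of all tested compounds plus 3 SD, set per screening campaign, cut at about 45% in these data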
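Material: Tagged HCV core106 pair (GST and Flag) | Amount: GST-core106 13.5 nM, Flag-core106 17 nM | Medium: KF-containing HEPES buffer, pH 7.45, DTT, CHAPS, BSA | Reagent: Eu donor and XL665 acceptor anti-tag antibodies | Schedule: 4 h at 22.5 °C | Technique: Time-resolved FRET, ex 340 nm, em 617 and 671 nm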
SUMO HTRF inh: SUMOylation inhibition; P63279; HTRF SUMOylation assay, SAE1/SAE2 + UBC9, in vitro; inhibition, % at 35 µM; actives 0.36% (n = 290,000); in the data active means inhibition above about 50%, passing the limit was not always enough; inconclusive means no clear call, values can overlap the other calls
eIF4E-4G inh: inhibitors of eIF4E and eIF4G interaction in translation initiation; P63073+Q04637; TR-FRET eIF4E-eIF4GI(517-606) binding, 2 h; inhibition, % at 21.7 µM; actives 0.37% (n = 220,000); AID 782;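 active means inhibition above about 30%, limit read from the data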;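 further: 0% = full FRET control wells and 100% = background wells lacking eIF4GI fragment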
eIF4H inh: inhibitors of RNA binding by human eIF4H; inhibition, % at 35 µM; Q15056; eIF4H fluorescence polarization binding assay; actives 0.94% (n = 290,000);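 further: calls also rest on retests at 20 µM and on dose response follow-up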
* = called active by the depositor; i = inactive; ? = inconclusive; . = no result given; + = active, no number; [ ] = another dose, or the depositor's remark. A selection: hits, their analogues and other compounds. The true share with any hit is near 1.8%. Unless noted, how the calls were made is not given here.

SMILES	PABP FP inh	PABP1 MLLE inh	core dimer inh	SUMO HTRF inh	eIF4E-4G inh	eIF4H inh
Cc1ccc(S(=O)(=O)N(C)C)cc1-n1c(SCC(=O)N(C)C)nc2ccccc2c1=O	+	-13	-1	2	-3	52*
CCc1nnc(NS(=O)(=O)c2ccc(NC(=S)NC(=O)c3ccc(F)cc3)cc2)s1	i	28	5	12	-6	0.6*
O=C(Nc1nc(-c2ccccc2)cs1)c1ccc(S(=O)(=O)N2CCc3ccccc32)cc1	i	-8	26	-1	-4	3
O=C(N/N=C/c1cc(Br)c(Br)o1)c1ccc2c(c1)OCCO2	+	-52	8	5	17	76*
CCOC(=O)c1c2ccc(OCC(=O)N/N=C/c3ccc(Cl)cc3)cc2n2ccccc12	i	.	.	42	-10	5
CC1=CC(C)(C)N(S(=O)(=O)c2ccc(C)cc2)c2ccc(C)cc21	i	5	1	-3	0	2
C#CCSc1nc2sc3c(c2c(=O)n1C)CCC3	+	-8	0	7	.	63*
O=C(Nc1cccn(Cc2cccc(F)c2)c1=O)NC1CCCCC1	i	6	1	99*	0	1
COCCOC(=O)c1c(C)oc2ccc(OCc3cc(C(=O)OC)oc3C)cc12	i	-4	7	8	0	-6
CC(C)C(NC(=O)OCc1ccccc1)C(=O)OCC(=O)NCc1ccco1 (stereo not drawn)	i	-3	75*	-5	5	13
Cc1cc(NC(=O)CSc2ccccc2)no1	i	30	4	16	66*	-11
O=C(N/N=C/c1ccc(Cl)c([N+](=O)[O-])c1)c1cc(-c2ccc3c4c(cccc24)CC3)n[nH]1	i	-4	13	51*	4	6
Cc1ccc2cc(C(c3nnnn3C(C)(C)C)N3CCCC3)c(=O)[nH]c2c1C (stereo not drawn)	i	.	.	34	.	-8
CC(=O)N1CCN(c2ccc(NC(=S)NC(=O)COc3ccc(C(C)(C)C)cc3)cc2)CC1	i	44*	16	1	17	6
COc1cc(/C=C(\C#N)C(=O)Nc2cccnc2)ccc1OC(C)C	i	1	-2	2	0	-2
CC1(C)Cc2[nH]c3ccccc3c2C(C)(C)N1	i	6	-4	18	.	14
COC(=O)[C@@]1(Cc2ccc(OC)cc2)[C@@H]2[C@@H](CC(=O)[C@H]2CC(=O)C(=O)N(C)C)CN1C(=O)c1ccccc1	i	-2	3	-18	-1	28
COc1ccc(-c2nc(-c3ccccc3)nc(N3CCN(C)CC3)c2C#N)cc1	i	5	-2	-42	0	0
c1ccc(-c2ccnc3nc(N4CCN(c5ccccc5)CC4)nn23)cc1	i	2	9	21	7	32
Cc1nc(CSc2nsc(/C=C/N(C)C)c2C#N)cs1	i	-59	.	11	2	?
COC(=O)c1sc(C(=O)OC)c(C(=O)OC)c1C(=O)OC	i	-7	2	7	-5	-5
CC1(C(=O)NS(=O)(=O)c2cccs2)CCN1C(=O)C1CCCCC1 (stereo not drawn)	.	7	.	.	.	.
CCN(CC)Cc1c(O)c(Cl)cc2c(C)cc(=O)oc12	i	41*	.	28	10	?
CC1(C)C(=O)Nc2ccccc2N1C(=O)CSc1nc(-c2ccccc2)cs1	i	-10	46*	13	4	13
COc1ccc(Nc2cc(Cl)nc(N)n2)cc1OC	i	-6	-6	-6	-2	11
SMILES	PABP FP inh	PABP1 MLLE inh	core dimer inh	SUMO HTRF inh	eIF4E-4G inh	eIF4H inh
N#Cc1c(Sc2ncc(C(F)(F)F)cc2Cl)nsc1C/C=N\OCc1c(F)cccc1Cl	i	-55	54*	14	-19	18
O=C(N=Nc1c(O)[nH]c2ccccc12)c1ccc(CN2CCOCC2)cc1	i	-10	-7	-2	-2	4
O=C1/C(=C/c2ccc(Br)cc2)Oc2cc(O)ccc21	+	-46	8	?	.	61
O=C(CSc1nnc2c3ccccc3c3ccccc3c2n1)Nc1ccccc1	i	.	0	-13	-27	0
O=C(O)CC(C(=O)O)c1ccc(OCCCCOc2ccc(C(CC(=O)O)C(=O)O)cc2)cc1 (stereo not drawn)	+	-7	-2	15	.	101*
O=C(O)CN1C(=O)C2C3CC(C2C1=O)C1C(c2ccc(F)cc2)c2sc(=O)[nH]c2SC31 (stereo not drawn)	i	39*	8	7	0	8
COC/C=C/C1=CC2=CC(=O)C(C)(OC(=O)c3cccs3)C(=O)C2=CO1 (stereo not drawn)	.	.	42	.	.	.
C=CCn1c(O)c(N=NC(=O)OCC)c2ccccc21	i	5	-2	-3	3	+
Cn1c(=O)oc2cc(S(=O)(=O)NCc3ccncc3)ccc21	+	4	-9	15	5	72*
CCOC(=O)C1=C(C)N=c2s/c(=C/c3ccco3)c(=O)n2C1c1cccc(OC)c1 (stereo not drawn)	?	.	48*	35	7	?
CCN(CC)C(=O)COC(=O)c1cc(-c2ccco2)nc2ccccc12	+	19	.	41	34*	82*
Cc1ccc(NC(=O)c2c3c(nc4ccccc24)CCC3)cc1S(=O)(=O)N(C)C	i	-19	66*	22	22	72*
COC(=O)CCCC1=CC2=CC(=O)C(C)(OC(=O)c3cccs3)C(=O)C2=CN1CCN1CCOCC1 (stereo not drawn)	+	23	7	9	3	115
O=C(CN(C(=O)CNC(=O)c1cccs1)c1ccccc1)NC1CCCCC1	i	8	0	-2	.	-6
CCc1ccccc1NC(=O)COC(=O)c1cccs1	i	13	-4	6	.	-2
CC(C)(C)c1cc(C(=O)NNc2cc(C(F)(F)F)ccc2Cl)n(Cc2ccccc2)n1	i	-25	5	-10	5	52*
Cc1ccc(-c2cc(C(=O)Nc3ccc(S(=O)(=O)Nc4nccs4)cc3)c3ccccc3n2)c(C)c1	+	22	39	28	-2	60*
CC(NC(=O)c1ccccc1)C(=O)N/N=C/c1ccco1 (stereo not drawn)	i	10	-10	2	.	-1
O=C(c1ccc2c(=O)n3c(nc2c1)CCCCC3)N1CCc2ccccc21	i	8	1	-3	-6	-9
O=C(COC(=O)c1cccnc1Nc1cccc(C(F)(F)F)c1)NC1CCS(=O)(=O)C1 (stereo not drawn)	i	-16	4	-18	0	3

Screening results deposited in PubChem BioAssay by several laboratories.
